Screens deposited in PubChem by several laboratories.
Rpn11 inh = Rpn11 (human) deubiquitinase inhibition; 360,000 compounds, 0.59% hits; O00487; AID 588493; human 26S proteasome, Ub4-pepOG fluorescence polarization; 20S core pre-blocked with epoxomicin; inhibition, % at 20 µM;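 active means inhibition at 20 µM, scaled to each plate's controls, above about 33%, limit read from the data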
CSN deneddyl inh = blocks human CSN-mediated cullin deneddylation; Q92905; inhibition, % at 12.5 µM; AID 651999; Purified CSN, SCF-Nedd8-OG deneddylation, fluorescence polarization; 360,000 compounds, 0.38% hits;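 active means pattern-corrected inhibition above about 35%, with an unprinted fluorescence ratio check between 0.5 and 1.5, limit read from the data, passing the limit was not always enough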;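 further: 0% = enzyme with substrate and 100% = substrate without enzyme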
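Assay system: purified human Csn5 enzyme expressed in HEK293T cells; measure: % inhibition; also added: SCFSkp2-Nedd8OG substrate at 10 nM final; technique: fluorescence polarization; times: reaction 90 min, room temperature; medium: Tris buffer pH 7.5, NaCl, DTT, Tween-20, trehalose, ovalbumin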
Neddyl block = cullin neddylation inhibition; P61081+Q13564; inhibition, % at 25 µM; TR-FRET cullin neddylation, biochemical; 360,000 compounds, 0.58% hits; in the data active means inhibition above about 36%
Tb MetRS inh = blocks T. brucei methionyl-tRNA synthetase activity; purified T. brucei MetRS, ATP depletion, Kinase-Glo luminescence; inhibition, % at 11.9 µM; 360,000 compounds, 0.4% hits;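 active means inhibition above a per-plate cutoff of the control wells' mean inhibition plus 3 SD, cut at about 5.5% in these data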;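 further: 0% = DMSO wells median and 100% = median of wells with control inhibitor compound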
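technique = Kinase-Glo luminescence, ATP depletion format | system = purified MetRS (methionyl-tRNA synthetase) enzyme from Trypanosoma brucei | timing = 15 min preincubation, 2 h reaction, all 25 °C | evaluation = percent inhibition versus plate control medians | dosing = single dose, 11.9 µM final nominal, 0.9% final DMSO | also added = substrates ATP, L-methionine and bulk Escherichia coli tRNA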
PREPL inhibitor = inhibitors of human prolyl oligopeptidase-like enzyme PREPL; recombinant PREPL, fluorescence polarization activity-based probe; 320,000 compounds, 0.68% hits; inhibition, % at 5.96 µM; in the data active means inhibition above about 43%;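 further: 0% = enzyme with DMSO and 100% = wells lacking enzyme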
HNF4A DNA FP = change in binding of human HNF4 alpha to DNA; P41235; HNF4a-FITC DNA binding, fluorescence polarization, 1 h; activity change, % at 10 µM; 360,000 compounds, 0.3% hits; AID 1224865; in the data active means activity change above about 30%, passing the limit was not always enough
Target sequence (P41235 whole entry, looked up): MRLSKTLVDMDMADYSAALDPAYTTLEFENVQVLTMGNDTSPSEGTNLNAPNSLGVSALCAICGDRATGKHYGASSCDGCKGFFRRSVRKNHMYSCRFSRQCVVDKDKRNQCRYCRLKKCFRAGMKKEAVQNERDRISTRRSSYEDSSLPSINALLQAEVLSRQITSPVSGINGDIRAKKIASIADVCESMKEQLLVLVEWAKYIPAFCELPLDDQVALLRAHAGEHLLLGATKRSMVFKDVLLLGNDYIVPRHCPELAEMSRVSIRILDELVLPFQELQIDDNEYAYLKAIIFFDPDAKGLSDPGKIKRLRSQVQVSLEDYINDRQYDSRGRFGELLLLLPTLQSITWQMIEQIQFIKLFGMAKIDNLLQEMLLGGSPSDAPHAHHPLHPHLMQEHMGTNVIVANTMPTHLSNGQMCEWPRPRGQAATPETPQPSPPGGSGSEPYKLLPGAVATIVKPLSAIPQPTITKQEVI
Neddyl inh conf = confirmation of human cullin neddylation inhibitors; shares compounds with Neddyl block; TR-FRET cullin neddylation biochemical assay; calls only at 25 µM; 1,800 compounds, 13% hits; AID 652217; in the data active means inhibition above about 40%;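 further: neddylation substrate is the cullin 1 ring ligase complex with SKP2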
Numbers without * were called inactive; i = inactive; . = no result shown; + = active, no number. Hits are enriched below; roughly 2.4% of the tested compounds scored in any of these assays.

SMILES	Rpn11 inh	CSN deneddyl inh	Neddyl block	Tb MetRS inh	PREPL inhibitor	HNF4A DNA FP	Neddyl inh conf
Cc1ccc(-c2cc(C(F)F)n3ncc(C(=O)N4CCN(c5ccccn5)CC4)c3n2)cc1	0.8	1.2	17.1	0.0	-21.9	2.9	.
COc1ccc(CCNC(=O)c2cc3c(=O)n4cccc(C)c4nc3n(CC3CCCO3)c2=N)cc1 (stereo unspecified)	3.2	-1.9	44.2*	0.1	33.5	10.0	i
O=C(CSc1ccc(C(F)(F)F)cc1[N+](=O)[O-])Nc1ccccc1	-1.7	-2.5	-7.5	7.6*	16.0	-4.0	.
COc1ccc(O)c(/C=N/NC(=O)CN2CCS(=O)(=O)CC2)c1	0.0	1.5	40.3*	0.3	-7.7	1.3	i
Nc1ccc2nc(-c3ccccn3)[nH]c2c1	14.4	1.0	26.6	-2.3	32.1	0.8	.
Cc1ccc(C(=O)O)cc1N=Cc1cc(Br)cc(Br)c1O	10.4	-8.3	40.6*	0.7	-2.1	2.0	.
CC(=O)c1cccc(S(=O)(=O)N2CCC(c3nc4ccccc4[nH]3)CC2)c1	7.2	-1.7	-2.2	0.3	9.6	5.0	.
COc1cc(/C=N/NC(=O)c2cccc([N+](=O)[O-])c2)ccc1OCc1ccccc1	-0.1	1.7	-5.3	-0.7	22.8	3.9	.
COc1cc(/C(C)=N/NC(=O)c2ccc(CSc3nncn3C)cc2)cc(OC)c1OC	-3.0	0.9	7.0	0.0	4.1	-1.7	.
Cc1ccc(/C=[N+](\[O-])c2ccc(N(C)C)cc2)c2nsnc12	7.2	-11.8	22.7	-0.5	.	7.3	.
CC(Oc1ccc2ccc(=O)oc2c1)C(=O)N1CCOCC1 (stereo unspecified)	0.5	-4.7	53.0*	-0.3	30.2	11.9	.
COC(=O)c1cc(COc2ccc3ccc(=O)oc3c2)c(C)o1	-1.7	-0.3	56.4*	-1.0	3.1	0.2	+
Cc1cccn2c(/C=N/OCc3cccc(F)c3)c(-c3ccc(Cl)cc3)nc12	-0.2	0.1	47.9*	-1.4	9.4	-0.6	i
Cc1cc2nc(CO)[nH]c2cc1C	-0.1	1.4	0.4	-0.9	-4.4	4.4	.
COc1cc(OC)c(OC)cc1/C=C1\Oc2cc(OCC(=O)N3Cc4ccccc4C[C@H]3C(=O)O)ccc2C1=O	.	91.8	6.1	-0.3	28.9	61.2*	.
N#Cc1ccc(/C=C2\CCCCn3c2nc2cc(C(=O)O)ccc2c3=O)cc1	3.3	1.3	-13.3	0.0	-4.2	4.2	.
Cc1cc(/C=C2/C(=N)N3C(c4ccccc4)=CSC3=NC2=O)c(C)n1-c1ccc(Cl)cc1	-8.0	-0.6	-1.7	-1.0	.	2.6	.
Cc1ccc(S(=O)(=O)N2[C@H](CC(=O)c3cccs3)OC[C@@H]2C(C)C)cc1	.	-0.8	-25.8	-1.2	.	3.4	.
CC[C@]12c3[nH]c4ccc(Cl)cc4c3CCN1C(=O)[C@@H](CC(=O)NC/C=C(\C)CCC=C(C)C)C[C@@H]2C(=O)N1CCN(C(=O)c2ccco2)CC1	5.8	-0.1	0.7	-0.6	.	-3.0	.
Cc1sc2nc(CSCC(=O)N(C)c3ccccc3)[nH]c(=O)c2c1C	26.5	6.0	8.5	-0.5	-0.9	20.1	.
O=C(O)c1ccc2c(=O)n3c(nc2c1)/C(=C/c1ccc(C(F)(F)F)cc1)CC3	1.4	-4.0	48.7*	0.4	-4.3	-3.0	+
N#CC1=C(N)Oc2cc(O)ccc2C1c1cccnc1 (stereo unspecified)	6.1	6.0	-4.2	-0.1	8.5	9.4	.
CCN(CC(=O)NCc1ccc(Cl)cc1)C(=O)NCc1ccc(Cl)cc1	2.1	3.8	0.7	-0.5	-11.7	-1.5	.
Cc1ccc(S(=O)(=O)c2cc3c(=O)n4ccccc4nc3n(Cc3ccco3)c2=N)cc1	-1.6	38.0*	.	0.8	0.8	-26.2	.
Cc1cc(C)n2c3c(c(C#N)c2n1)CCCC3	1.3	1.7	40.9*	1.5	8.1	-1.4	i
SMILES	Rpn11 inh	CSN deneddyl inh	Neddyl block	Tb MetRS inh	PREPL inhibitor	HNF4A DNA FP	Neddyl inh conf
O=[N+]([O-])c1cccc(CN2CCCCCC2)c1	-10.3	1.2	-16.1	-0.4	29.9	3.1	.
CCc1nc2ccc(C(=O)NCCCN3CCCC3=O)cn2c1N(C=O)CC	5.1	-2.6	21.3	-0.6	.	0.8	.
OC1CCCN(Cc2cccc3ccccc23)C1 (stereo unspecified)	-0.1	1.8	-0.4	0.0	10.6	1.2	.
CC(=O)c1ccc(-c2ccc(C(=O)Nc3nc(-c4ccccn4)cs3)o2)cc1	36.1	8.4	35.8*	-0.6	6.4	-1.5	.
CC(C)C[C@H]1COc2cccc(N(C)CCO)c2S(=O)(=O)N1	.	-2.0	-0.5	-0.8	.	-4.9	.
Nc1c(Cl)cc(Cl)cc1C(=O)OCC(=O)N1CCCC1=O	-2.7	-4.7	46.9*	-0.2	10.5	-4.3	i
CCOCCCn1c(C)nc2c(c1=O)c1nc3ccccc3nc1n2-c1ccc(C)cc1	4.8	1.1	49.1*	-1.0	11.0	-5.0	i
COc1cccc(/C=N/n2nnnc2N)c1OCc1ccccc1Cl	1.4	-9.0	41.4*	0.1	-11.2	0.1	.
Cc1ccccc1S(=O)(=O)c1c(C)cc(C)n(C)c1=O	5.4	42.9*	-2.0	-0.1	6.3	2.0	.
Cc1cc(Br)cc(C)c1OCC(=O)NNC(=O)CCC(=O)NCc1ccccc1	-4.6	-2.0	-8.1	-0.6	-2.1	6.6	.
COC(=O)c1ccccc1S(=O)(=O)N1CCC(C(=O)NCCC2=CCCCC2)CC1	-10.3	-4.5	-2.7	-0.5	5.9	2.0	.
COC(=O)c1ccc(COc2ccc3ccc(=O)oc3c2)o1	2.0	4.4	40.2*	-1.6	.	5.0	i
N#Cc1c(F)cccc1N1CCOCC1	-1.4	-1.9	41.9*	-0.4	-0.1	-2.6	i
CC(Oc1ccc2c(-c3ccccc3)cc(=O)oc2c1)C(=O)N1CCOCC1 (stereo unspecified)	-7.4	0.0	-41.2	-0.4	22.3	-2.9	.
Cc1cc(=O)c2ccccc2n1CC(=O)NCc1ccccc1	5.8	-2.2	-3.2	-0.5	0.5	30.4*	.
COC(=O)c1cc2c(ccn2-c2ccc(F)cc2)n1CC(=O)OC(C)C	-6.4	4.6	42.7*	-0.5	13.3	4.3	i
O=C(Nc1ccccc1)c1cccc(C(=O)Nc2ccccc2)n1	2.8	-0.8	51.2*	0.2	2.7	-1.2	i
O=C(Cn1nc(C(=O)O)c2ccccc2c1=O)Nc1cc(S(=O)(=O)N2CCCCC2)ccc1Cl	2.2	0.3	-41.3	-0.4	-3.1	2.7	.
CCCCCCCCN1C(=O)[C@H](CC(=O)NCc2ccccc2)C[C@@]2(C(=O)OC)CCCCC=C12	.	-1.3	-1.6	-0.6	.	-3.2	.
